Publication PMC6331054 (Bioorganic & medicinal chemistry, 2018)

How the values were obtained:
[1] = target: T1, recombinant chicken RALDH2 (Gallus gallus, UniProt O93344); experiment: Fluorescence-based NADH assay of RALDH activity with retinaldehyde as substrate; assay type: biochemical
T1 sequence (O93344 1-518): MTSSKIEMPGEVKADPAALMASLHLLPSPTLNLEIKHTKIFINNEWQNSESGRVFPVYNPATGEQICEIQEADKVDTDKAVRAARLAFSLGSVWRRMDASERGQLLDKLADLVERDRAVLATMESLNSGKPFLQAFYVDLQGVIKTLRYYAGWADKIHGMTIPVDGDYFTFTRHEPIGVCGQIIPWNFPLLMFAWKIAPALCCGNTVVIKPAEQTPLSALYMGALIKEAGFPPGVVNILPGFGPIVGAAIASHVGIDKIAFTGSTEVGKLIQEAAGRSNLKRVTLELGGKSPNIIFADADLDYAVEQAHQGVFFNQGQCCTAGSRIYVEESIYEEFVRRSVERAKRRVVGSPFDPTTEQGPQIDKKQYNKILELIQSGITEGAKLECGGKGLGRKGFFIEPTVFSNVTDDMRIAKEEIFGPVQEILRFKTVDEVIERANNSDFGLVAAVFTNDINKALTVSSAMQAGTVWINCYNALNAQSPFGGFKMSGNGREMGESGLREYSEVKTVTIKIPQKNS

[2] = target: T2, recombinant human mitochondrial ALDH2 (hALDH2) (Homo sapiens, UniProt P05091); assay type: biochemical; details: read-out: KI (Morrison); Morrison equation; ALDH2 4.43 μM
T2 sequence (P05091 18-517): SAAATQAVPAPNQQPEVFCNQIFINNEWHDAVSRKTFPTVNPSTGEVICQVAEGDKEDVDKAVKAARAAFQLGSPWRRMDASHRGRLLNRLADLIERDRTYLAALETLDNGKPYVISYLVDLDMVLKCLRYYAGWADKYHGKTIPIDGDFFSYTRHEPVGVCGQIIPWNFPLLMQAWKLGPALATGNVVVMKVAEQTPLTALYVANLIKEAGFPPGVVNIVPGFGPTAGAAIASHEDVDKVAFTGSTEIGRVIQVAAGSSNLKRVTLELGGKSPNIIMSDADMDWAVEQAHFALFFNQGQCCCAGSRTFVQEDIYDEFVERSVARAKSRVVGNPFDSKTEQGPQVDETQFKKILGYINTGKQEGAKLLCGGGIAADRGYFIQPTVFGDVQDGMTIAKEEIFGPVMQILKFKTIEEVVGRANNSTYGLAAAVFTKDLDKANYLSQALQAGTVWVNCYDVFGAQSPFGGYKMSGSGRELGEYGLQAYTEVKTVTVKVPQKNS
Method in brief: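 Cobalt-purified recombinant hALDH2 (4.5 μM in Hepes pH 8.5/KCl/EDTA dialysis buffer plus 1 mM TCEP) in 20 mM Hepes pH 8.3, 150 mM KCl, 1 mM EDTA, 2 mM DTT, 5 mM propionaldehyde, 25°C. Pre-incubation 20 min–1 hr with test compound (1–100 μM final) or DMSO; NAD+ (5 mM final) started reaction; NADH at 340 nm for 5 min. KI by Morrison equation; triplicates, 3–5 experiments.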

[3] = target: T3, RALDH2 activity in chick choroid cytosol fractions (Gallus gallus, UniProt O93344); assay type: biochemical
T3 sequence (O93344 1-518): T1 sequence (O93344 1-518)
Method in brief: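 Choroidal cytosol from control and 4-day recovering chick eyes was pre-incubated 20 min at 37°C with test compound (0–6 μM) or DMSO. Reaction was started with NAD+ (4 mM) and all-trans-retinaldehyde (25 μM), run 30 min at 37°C under dim red light, stopped with ice and methanol. ATRA was quantified by HPLC.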

[4] = target: T4, RALDH2 activity (ATRA synthesis) in living intact chick choroids (Gallus gallus, UniProt O93344); experiment: RALDH2 activity after incubation of living, intact choroids in organ culture; assay type: cell-based; details: organ culture 24 hrs
T4 sequence (O93344 1-518): T1 sequence (O93344 1-518)
Method in brief: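 Choroids from 4-day recovering or contralateral control eyes of male White Leghorn chicks (8 mm posterior punch) were cultured one per well in N2 medium with test compound (methods: 0.01–5 μM; legend: 0.01–10 μM) or DMSO for 24 hrs at 37°C, 5% CO2. Cytosol (100,000g, 1 hr) was incubated with NAD+ and 25 μM all-trans-retinaldehyde for 30 min at 37°C, with methanol stop and HPLC quantification of ATRA.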

[5] = Stability of DAR on storage and under assay conditions; assay type: physicochemical

SMILES	Protection of RALDH2 activity by all-trans-retinaldehyde in the pre-incubation ([1]; 250 nM DAR + 250 μM RAL)	RALDH2 activity at enzyme concentrations below the DAR concentration ([1]; DAR 150 nM, RALDH2 46 – 91 nM)	Ki [2] [µM]	IC50 [3] [nM]	inhibition of RALDH2 activity in control choroid lysates ([3]; 0.10 – 6 μM DAR, 20 min pre-incubation at 37°C, control eyes, vs vehicle)	effect on ATRA synthesis in living, intact choroids from control eyes [4]	light stability ([5]; ambient light)	stability under assay conditions ([5]; dark, 25°C and 37°C)	storage stability ([5]; stored in the dark and at −80°)
CC1=C(/C=C/C(C)=C/C=C/C(C)=C/C(=O)C(Cl)Cl)C(C)(C)CCC1 [DAR, (3E,5E,7E,9E)-1,1-dichloro-4,8-dimethyl-10-(2,6,6-trimethylcyclohex-1-en-1-yl)deca-3,5,7,9-tetraen-2-one]	No protection	completely inhibited	> 100	20.7	92 – 99%	no significant effect	prone to photoisomerization	at least three days	at least three months
O=C(NCCCCCCCCNC(=O)C(Cl)Cl)C(Cl)Cl [WIN 18446, reference compound]	–	–	–	–	–	no significant effect	–	–	–
